Measured values collected from several papers.
Target: Dual specificity mitogen-activated protein kinase kinase 2 (MAP2K2, Homo sapiens, UniProt P36507)

SMILES | read-out | action | technique | concentration | endpoint | value
Cn1cc(-c2cc(F)cc(N3CCn4c(cc5c4CCCC5)C3=O)c2CO)cc(Nc2ccc(N3CCN(C4COC4)CC3)cn2)c1=O | enzyme activity | inhibitor |  | 0.1 µM | inhibition | 11%
Cn1cncc1[C@@](O)(COc1ccc(C#N)cc1-c1ccc(OC(F)(F)F)cc1)c1ccc(C#N)cc1 | cell-free assay |  | competition with immobilised ligand | 1 µM | remaining binding | 74%
CC(C)(C)c1cc(C=C(C#N)C#N)cc(Br)c1O | enzyme activity | inhibitor |  | 0.5 µM | remaining activity | 85.8%
N#CC1(c2ccccn2)CCN(Cc2cc(C(=O)O)c(=O)n3ccccc23)CC1 | cell-free assay |  | competition with immobilised ligand | 1 µM | remaining binding | 100%
Cn1cc(-c2cccc(N3CCc4c(sc5c4CC(C)(C)C5)C3=O)c2CO)cc(Nc2ccncn2)c1=O | enzyme activity | inhibitor |  | 1 µM | inhibition | 5%
O=c1[nH]c2ccccc2n1C1CCN(Cc2ccc(-c3[nH]c4cc5ncnc5cc4nc3-c3ccccc3)cc2)CC1 | cell-free assay |  |  | 0.5 µM | remaining signal | 86.6%
COc1cc(Nc2ncc(F)c(Nc3ccc4c(n3)NC(=O)C(C)(C)O4)n2)cc(OC)c1OC | binding |  | competition with immobilised ligand | 10 µM | inhibition | 87%
Nc1ncc(-c2nc(N3CCOCC3)nc(N3CCOCC3)n2)c(C(F)F)n1 | binding |  | competition with immobilised ligand | 10 µM | remaining binding | 77%
Cc1nn(C)cc1-c1nc2c(N3CCN(Cc4ccc(Cl)cc4)CC3)c(Cl)cnc2[nH]1 | binding |  | competition with immobilised ligand | 1 µM | remaining binding | 100%
COc1ncccc1-c1cnn2ccc(N3CCN(C(=O)OC(C)C)CC3)nc12 | binding |  | competition with immobilised ligand | 1 µM | remaining binding | 91%
